Inhibition and IC50 data for 17 compounds are collected here from ChEMBL document CHEMBL4270616, “Asymmetrical meta-methoxylated diarylpentanoids: Rational design, synthesis and anti-cancer evaluation in-vitro” (Eur J Med Chem, 2018).

For assay [1], the system named is A549. Nature of the assay: Cytotoxicity against human A549 cells assessed as inhibition of cell proliferation at 20 uM after 72 hrs by MTT assay relative to control. The format is functional. Conditions: A549, 72 h. In outline:
(§1)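 Single-concentration screen at 20 μM with 72 h exposure in DMEM with 10% FBS, final DMSO 0.1%. Read-out was MTT (5 mg/mL, 4 h, 37°C), DMSO solubilisation and absorbance at 570 nm, expressed as percent inhibition. Lines reaching a threshold percentage went on to IC50 determination.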

The subject of assay [2] is MCF7. Nature of the assay: Cytotoxicity against human MCF7 cells assessed as inhibition of cell proliferation at 20 uM after 72 hrs by MTT assay relative to control. It counts as functional. Conditions: MCF7, 72 h. In outline: as §1
Background: Tetrazolium dyes change colour on reduction, which living cells bring about.

Assay [3] relates to SW-620. Nature of the assay: Cytotoxicity against human SW620 cells after 72 hrs by MTT assay. The format is functional, cell-based. Conditions: SW-620, 72 h. In outline:
(§2)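 Tumour lines kept in DMEM with 10% FBS and 1% penicillin/streptomycin at 37°C, 5% CO2. Seeded at 1500-5000 cells/well by doubling time and size, 24 h, then compound in DMSO-containing medium (final DMSO 0.1%) for 72 h. MTT (5 mg/mL) 4 h at 37°C, DMSO solubilisation, absorbance at 570 nm.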

Assay [4] relates to HT-1080. As to the kind of experiment: Cytotoxicity against human HT1080 cells assessed as inhibition of cell proliferation at 20 uM after 72 hrs by MTT assay relative to control. The format is functional. Conditions: HT-1080, 72 h. The essentials:
as §1

Assay [5] has as its system HT-1080. Nature of the assay: Cytotoxicity against human HT1080 cells after 72 hrs by MTT assay. It counts as functional, cell-based. Conditions: HT-1080, 72 h. In outline: as §2
The nature of assay [6]: Cytotoxicity against human EJ28 cells after 72 hrs by MTT assay. The format is functional, cell-based. Particulars: EJ-28, 72 h. In outline:
as §2

The test system of assay [7] is A549. As to the kind of experiment: Cytotoxicity against human A549 cells after 72 hrs by MTT assay. The format is functional, cell-based. Particulars: A549, 72 h. In outline:
as §2

Assay [8] has as its system MCF7. As to the kind of experiment: Cytotoxicity against human MCF7 cells after 72 hrs by MTT assay. The format is functional, cell-based. Conditions: MCF7, 72 h. The essentials:
as §2

Assay [9] in a line: Cytotoxicity against human EJ28 cells assessed as inhibition of cell proliferation at 20 uM after 72 hrs by MTT assay relative to control. The format is functional. Particulars: EJ-28, 72 h. In outline:
as §1

In assay [10] the test system is NHDF. As to the kind of experiment: Cytotoxicity against NHDF after 72 hrs by MTT assay. The format is cell-based. Particulars: Homo sapiens. The essentials: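 NHDF grown in DMEM with 5% FBS at 37°C, 5% CO2. Seeded at 1500-5000 cells/well, 24 h, then compound added in DMSO-containing medium (final DMSO 0.1%) for 72 h. MTT (5 mg/mL in medium) added for 4 h at 37°C, formazan dissolved in DMSO, absorbance read at 570 nm.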

The test system of assay [11] is SW-620. Nature of the assay: Cytotoxicity against human SW620 cells assessed as inhibition of cell proliferation at 20 uM after 72 hrs by MTT assay relative to control. Conditions: SW-620, 72 h. The format is functional. The essentials:
as §1

For orientation: inhibition means the change of the read-out against control, counted positive when it falls. The term IC50 denotes the concentration that gives 50% inhibition. A higher IC50 goes with weaker potency in that assay. Turning to `COc1cc(/C=C2\CCC/C(=C\c3cccc(OC)c3OC)C2=O)cc(OC)c1`, the inhibition at 20 µM in assay [1], in assay [2], in [4], in assay [9] and in [11] was above 50% each time. Further, the half-inhibitory concentration (IC50) in assay [3] came to 3.8 µM; in [5], 4.5 µM; in assay [6], 3.6 µM; in assay [7] it was 10.2 µM; in assay [8], 1.7 µM; in assay [10] it was 13.1 µM.

For `COc1ccc(/C=C2\CCC/C(=C\c3ccccc3Br)C2=O)cc1OC`, the inhibition at 20 µM in assay [1], in assay [2], in assay [4], in assay [9] and in assay [11] was above 50% in each case. For the same compound, the IC50 is 5.3 µM in [3]; 8.4 µM in assay [5]; 7.4 µM in assay [6]; above 20 µM in [7]; 9.5 µM in assay [8]; 21.8 µM in assay [10].

In the case of `COc1ccc(/C=C2\CCC/C(=C\c3cccc(OC)c3OC)C2=O)c(OC)c1`, the inhibition at 20 µM in assay [1], in [2], in assay [4], in assay [9] and in assay [11] was above 50% in each case. In addition, the IC50 in assay [3] is above 20 µM; in assay [5] it was above 20 µM; in assay [6] it was above 20 µM; in assay [7], above 20 µM; in assay [8], above 20 µM; in assay [10] it was above 50 µM.

On to `COc1ccc(/C=C2\CCC/C(=C\c3cc(Cl)cc(Cl)c3)C2=O)cc1OC`, for which the inhibition at 20 µM in assay [1], in assay [2], in assay [4], in assay [9] and in assay [11] was above 50% each time. For the same compound, the IC50 came to 2.5 µM in [3]; 3 µM in [5]; 4.2 µM in [6]; 5.5 µM in assay [7]; 3.8 µM in assay [8]; 8.3 µM in [10].

Turning to `COc1cccc(/C=C2\CCC/C(=C\c3cc(Cl)cc(Cl)c3)C2=O)c1OC`, the inhibition at 20 µM in assay [1], in assay [2], in assay [4], in assay [9] and in assay [11] was above 50% throughout. For the same compound, the IC50 in assay [3] was found to be 5.5 µM; in assay [5] it was 6.1 µM; in assay [6] it was 7.5 µM; in assay [7], 12.5 µM; in [8] it was 4.3 µM; in [10], 21.6 µM.

For the compound `COc1ccc(/C=C2\CCC/C(=C\c3ccc(Br)cc3)C2=O)cc1OC`, the inhibition at 20 µM in assay [1], in assay [2], in [4], in [9] and in assay [11] was above 50% in each case. The half-inhibitory concentration (IC50) was 5.2 µM in assay [3]; 4.3 µM in [5]; 7.1 µM in assay [6]; 16 µM in assay [7]; 6.9 µM in assay [8]; 13.1 µM in assay [10].

As for `COc1ccc(/C=C2\CCC/C(=C\c3ccc(Cl)cc3Cl)C2=O)cc1OC`, the inhibition at 20 µM in assay [1], in assay [2], in assay [4], in assay [9] and in [11] was above 50% in each case. Further, the half-maximal inhibitory concentration (IC50) in assay [3] is 10.3 µM; in assay [5], 10.5 µM; in [6], 12.4 µM; in [7] it was above 20 µM; in [8], 16.2 µM; in assay [10], above 50 µM.

As for `COc1cccc(/C=C2\CCC/C(=C\c3ccc(O)cc3)C2=O)c1OC`, the inhibition at 20 µM in assay [1], in assay [2], in [4], in [9] and in assay [11] was above 50% throughout. The IC50 in assay [3] was above 20 µM; in assay [5], above 20 µM; in assay [6], above 20 µM; in assay [7] it was above 20 µM; in [8], above 20 µM; in assay [10] it was above 50 µM.

For the compound `COc1cccc(/C=C2\CCC/C(=C\c3ccc(OC)c(OC)c3)C2=O)c1`, the inhibition at 20 µM in assay [1], in [2], in [4], in [9] and in [11] was above 50% each time. Further, the IC50 in [3] was 3.7 µM; in assay [5], 4.6 µM; in assay [6], 4.2 µM; in assay [7], 6.7 µM; in assay [8], 4.6 µM; in assay [10], 11.6 µM.

On to `COc1ccc(/C=C2\CCC/C(=C\c3cccc(Cl)c3Cl)C2=O)cc1OC`, for which the inhibition at 20 µM in assay [1], in assay [2], in assay [4], in assay [9] and in [11] was above 50% each time. Moreover, the IC50 is 10.8 µM in [3]; 8.8 µM in assay [5]; 10.4 µM in assay [6]; above 20 µM in assay [7]; 14.3 µM in [8]; 18.5 µM in assay [10].

As for `COc1cccc(/C=C2\CCC/C(=C\c3cccc(O)c3)C2=O)c1OC`, the inhibition at 20 µM in [1], in [2], in assay [4], in [9] and in assay [11] was above 50% throughout. The IC50 in assay [3] was 6.4 µM; in assay [5], 8.5 µM; in [6], 8.5 µM; in [7], above 20 µM; in assay [8] it was 8.8 µM; in assay [10], 19.3 µM.

In the case of `COc1ccc(/C=C2\CCC/C(=C\c3cccc(Cl)c3)C2=O)cc1OC`, the inhibition at 20 µM in assay [1], in [2], in assay [4], in assay [9] and in assay [11] was above 50% each time. For the same compound, the half-inhibitory concentration (IC50) in assay [3] amounted to 5.1 µM; in [5] it was 4.9 µM; in assay [6], 5.4 µM; in assay [7], 11 µM; in assay [8], 6 µM; in assay [10] it was 11.9 µM.

As for `COc1cccc(/C=C2\CCC/C(=C\c3ccc(Br)cc3)C2=O)c1OC`, the inhibition at 20 µM in assay [1], in assay [2], in [4], in assay [9] and in assay [11] was above 50% in each case. The IC50 in assay [3] was 11.1 µM; in [5], 13.7 µM; in assay [6], 15.2 µM; in assay [7] it was above 20 µM; in assay [8] it was 13.8 µM; in assay [10], 21.4 µM.

As to `COc1cccc(/C=C2\CCC/C(=C\c3cccc(OC)c3OC)C2=O)c1OC`, the inhibition at 20 µM in assay [1], in assay [2], in [4], in [9] and in [11] was above 50% throughout. Moreover, the IC50 in assay [3] turned out to be 8.3 µM; in assay [5], 6.1 µM; in assay [6], 8.4 µM; in [7], 11.4 µM; in assay [8], 5 µM; in assay [10], 31 µM.

`COc1ccc(/C=C2\CCC/C(=C\c3ccc(O)c(Cl)c3)C2=O)cc1OC`: the inhibition at 20 µM in assay [1], in [2], in assay [4], in assay [9] and in [11] was above 50% in each case. In addition, the IC50 in assay [3] is 7.1 µM; in [5], 7.6 µM; in assay [6], 8 µM; in assay [7], above 20 µM; in assay [8], 12.3 µM; in [10], 21.9 µM.

For the compound `COc1ccc(/C=C2\CCC/C(=C\c3ccc(OC)c(OC)c3)C2=O)c(OC)c1`, the inhibition at 20 µM in assay [1], in assay [2], in assay [4], in assay [9] and in [11] was above 50% throughout. For the same compound, the IC50 is above 20 µM in assay [3]; 17.1 µM in [5]; above 20 µM in assay [6]; above 20 µM in assay [7]; 15.6 µM in [8]; above 50 µM in [10].

With `COc1ccc(/C=C2\CCC/C(=C\c3cccc(OC)c3OC)C2=O)cc1`, the inhibition at 20 µM in assay [1], in [2], in [4], in assay [9] and in assay [11] was above 50% throughout. Further, the IC50 in [3] was 13.6 µM; in assay [5] it was 16.3 µM; in [6], 16.8 µM; in assay [7], above 20 µM; in assay [8], 18.6 µM; in assay [10], 43.5 µM.
